Series [1] deals with Intercellular adhesion molecule 1 (Homo sapiens, UniProt P05362). The experiment in a line: Inhibition of intercellular adhesion molecule-1 (ICAM1) in human endothelial cells. It counts as cell-based, Endothelial cell. A digest of the protocol: (§1)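 Whole-cell ELISA on primary HUVECs plated at 5 × 10^4 cells/mL in EBM/2% FBS with growth supplements. Compound preincubated 24 h at 37 °C, then inducer added (TNFα at 5 ng/mL final, or IL-1β or PMA in its place) for 6 h at 37 °C. Mouse monoclonal anti-E-selectin, anti-ICAM-1 or anti-VCAM-1 was applied overnight at 4 °C, then HRP anti-mouse IgG. Detection with OPD, A490. Triplicate assays.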
Sequence of Intercellular adhesion molecule 1 (P05362 whole entry): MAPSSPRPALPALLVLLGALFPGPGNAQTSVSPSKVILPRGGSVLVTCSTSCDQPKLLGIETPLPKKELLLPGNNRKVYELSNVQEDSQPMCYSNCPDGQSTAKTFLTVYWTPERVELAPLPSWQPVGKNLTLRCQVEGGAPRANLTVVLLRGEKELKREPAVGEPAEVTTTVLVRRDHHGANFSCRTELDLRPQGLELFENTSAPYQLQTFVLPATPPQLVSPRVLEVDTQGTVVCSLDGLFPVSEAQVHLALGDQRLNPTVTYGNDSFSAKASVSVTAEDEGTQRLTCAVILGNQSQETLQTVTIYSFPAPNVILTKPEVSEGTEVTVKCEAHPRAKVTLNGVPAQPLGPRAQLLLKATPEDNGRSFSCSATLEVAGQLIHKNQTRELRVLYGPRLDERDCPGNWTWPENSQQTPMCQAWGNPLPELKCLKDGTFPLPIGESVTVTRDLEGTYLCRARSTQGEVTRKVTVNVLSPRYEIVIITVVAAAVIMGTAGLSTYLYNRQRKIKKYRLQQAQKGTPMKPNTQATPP

The target in series [2] is T1, E-selectin (Homo sapiens, UniProt P16581).
T1 sequence (P16581 whole entry): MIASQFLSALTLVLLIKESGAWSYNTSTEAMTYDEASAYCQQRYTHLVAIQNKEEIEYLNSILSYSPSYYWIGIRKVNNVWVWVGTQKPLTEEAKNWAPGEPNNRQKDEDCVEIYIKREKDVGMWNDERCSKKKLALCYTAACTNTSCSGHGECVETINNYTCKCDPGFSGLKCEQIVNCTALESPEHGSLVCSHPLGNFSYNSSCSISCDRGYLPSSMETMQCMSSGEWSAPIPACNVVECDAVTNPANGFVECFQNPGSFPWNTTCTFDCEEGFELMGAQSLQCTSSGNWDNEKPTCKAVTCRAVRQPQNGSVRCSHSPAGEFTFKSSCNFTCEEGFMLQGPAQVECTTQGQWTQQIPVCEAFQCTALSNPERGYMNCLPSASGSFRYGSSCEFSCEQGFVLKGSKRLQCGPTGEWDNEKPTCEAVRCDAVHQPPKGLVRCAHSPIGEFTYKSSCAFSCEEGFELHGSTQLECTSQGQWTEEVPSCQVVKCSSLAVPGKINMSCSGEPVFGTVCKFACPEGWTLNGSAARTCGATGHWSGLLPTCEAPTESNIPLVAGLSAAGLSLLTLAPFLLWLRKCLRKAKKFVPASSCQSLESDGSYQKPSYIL
Kind of series: Inhibition of selectin E in human endothelial cells. It is filed as cell-based, Endothelial cell. The method, boiled down: as §1

A short description of series [3]: Solubility in pH 7.4 buffer. It is filed as physicochemical.
Series [4] can be described thus: Toxicity in HUVEC cell lysates. It is filed as cell-based, Lysate. Conditions: human.
The nature of series [5]: Solubility in pH 7.4 buffer. It is filed as physicochemical.

Converted amounts (≈) assume the structure as drawn.

Regarding `CNC(=O)c1cc2c(Oc3ccc(/C=C/C(=O)NCCc4c[nH]cn4)cc3)cncc2s1`, the IC50 (commonly the midpoint of a concentration-inhibition curve) in series [1] stood at 670 nM; in series [2], 600 nM.
For `Cc1cc(Cl)ccc1Oc1cncc2sc(C(N)=O)cc12`, in that order: 580 nM and 370 nM.
For `CCOCCOCCOCC(F)(F)c1ccc(Oc2cncc3sc(C(=O)NC)cc23)cc1`, in that order: 26 nM and 110 nM.
In the case of `NC(=O)c1cc2c(Oc3ccc(/C=C/C(=O)NCCN4CCOCC4)cc3)cncc2s1`, the IC50 in series [1] stood at 32 nM; in series [2], 34 nM.
As to `COCc1ccc(Oc2cncc3sc(C(N)=O)cc23)cc1`, the IC50 in series [1] and in series [2] was 16 nM each time. For the same molecule, in series [3], the concentration in solution (solubility) came to 6.2 µg/mL (≈ 19.7 µM).
For `NC(=O)c1cc2c(Oc3ccc(/C=C/C(=O)NCCN(CCO)CCO)cc3)cncc2s1`, the figures for the IC50 in series [1] and in series [2] were 820 nM and 650 nM, respectively.
In the case of `CC(C)c1ccc(Oc2cncc3sc(C(N)=O)cc23)cc1`, the IC50 in series [4] turned out to be 34000 nM; in series [1], 47 nM; in series [2], 76 nM.
As to `CNC(=O)c1cc2c(Oc3ccc(/C=C/C(=O)NCC(O)CO)cc3)cncc2s1` (configuration not stated), the IC50 in series [1] was 580 nM; in series [2], 830 nM.
Turning to `NC(=O)c1cc2c(Oc3ccc(Cl)c(F)c3)cncc2s1`, the figures for the IC50 in series [1] and in series [2] were 10 nM and 8 nM, respectively.
For `NC(=O)c1cc2c(Oc3ccc(/C=C/C(=O)NCC(O)CO)cc3)cncc2s1` (configuration not stated), in that order: 790 nM and more than 715 nM.
As for `CNC(=O)c1cc2c(Oc3ccc(-c4cccs4)cc3)cncc2s1`, the IC50 was found to be 6 nM in series [1] and 5 nM in series [2].
For the molecule `NC(=O)c1cc2c(Oc3ccc(I)cc3)cncc2s1`, the IC50 in series [1] was determined as 4 nM; in series [2], 6 nM.
On to `NC(=O)c1cc2c(Oc3ccc(COC4CCCCO4)cc3)cncc2s1` (configuration not stated), for which the IC50 came out at 1.4 nM in series [1] and 2 nM in series [2].
Regarding `CNC(=O)c1cc2c(Oc3ccc(COCCOC)cc3)cncc2s1`, the IC50 in series [1] was 8 nM; in series [2] it was 7 nM. For the same molecule, the solubility (in general, the concentration that dissolves in the medium under given conditions) in series [3] turned out to be 25.7 µg/mL (≈ 69 µM).
Turning to `NC(=O)c1cc2c(Oc3ccc(C(=O)N4CCOCC4)cc3)cncc2s1`, the IC50 in series [1] was determined as 830 nM; in series [2] it was 870 nM.
For `NC(=O)c1cc2c(Oc3ccc(N)cc3)cncc2s1`, in that order: 42 nM and 35 nM.
As for `COCCOCCOCc1ccc(Oc2cncc3sc(C(N)=O)cc23)cc1`, in series [3], the concentration in solution (solubility) was 160 µg/mL (≈ 398 µM).
In the case of `CNC(=O)c1cc2c(Oc3ccc(/C=C/C(=O)NCCN4CCOCC4)cc3)cncc2s1`, the IC50 in series [1] was 53 nM; in series [2], 43 nM.
Regarding `NC(=O)c1cc2c(Oc3cccc(Br)c3)cncc2s1`, the IC50 in series [1] was 110 nM; in series [2], 80 nM.
In the case of `CNC(=O)c1cc2c(Oc3ccc(-c4noc(C(F)(F)F)n4)cc3)cncc2s1`, the IC50 was 22 nM in series [1] and 28 nM in series [2].
Turning to `NC(=O)c1cc2c(Oc3ccc(C(O)CO)cc3)cncc2s1` (configuration not stated), the half-inhibitory concentration (IC50) stood at 680 nM in series [1] and 670 nM in series [2]. For the same molecule, the concentration in solution in series [3] (solubility) was 15.3 µg/mL (≈ 46.3 µM).
With `CCOC(=O)c1ccc(Oc2cncc3sc(C(N)=O)cc23)cc1`, the IC50 was 18 nM in series [1] and 20 nM in series [2].
The matching figures for `CNC(=O)c1cc2c(Oc3ccc(C(=O)NCCN4CCOCC4)cc3)cncc2s1`: 730 nM and 770 nM.
Regarding `CNC(=O)c1cc2c(Oc3ccc(COC)cc3)cncc2s1`, the concentration in solution in series [5] (solubility) was 4.8 µg/mL (≈ 14.6 µM). Further, the values for the IC50 in series [1] and in series [2] were 17 nM and 13 nM, respectively.
Regarding `NC(=O)c1cc2c(Oc3ccc(C(=O)N(C(=O)NC4CCCCC4)C4CCCCC4)cc3)cncc2s1`, the results for the IC50 in series [1] and in series [2] were 116 nM and 115 nM, respectively.
For `CNC(=O)c1cc2c(Oc3ccc(-c4ccccc4)cc3)cncc2s1`, in that order: 25 nM and 9 nM.
The matching figures for `CNC(=O)c1cc2c(Oc3ccc(/C=C/C(=O)NCCN(CCO)CCO)cc3)cncc2s1`: 600 nM and 680 nM.
With `CNC(=O)c1cc2c(Oc3ccc(-c4cncn4C)cc3)cncc2s1`, the IC50 in series [1] was found to be 360 nM; in series [2] it was 150 nM.
The matching figures for `NC(=O)c1cc2c(Oc3ccc(C(=O)NCCN4CCOCC4)cc3)cncc2s1`: more than 1000 nM and more than 1000 nM.
For `NC(=O)c1cc2c(Oc3cccc(C(F)(F)F)c3)cncc2s1`, the IC50 in series [1] came out at 760 nM; in series [2], 870 nM.
In the case of `CCOC(=O)c1cccc(Oc2cncc3sc(C(N)=O)cc23)c1`, the IC50 in series [1] turned out to be 680 nM; in series [2] it was 630 nM.
Turning to `CCOCCOCCOCC1(c2ccc(Oc3cncc4sc(C(=O)NC)cc34)cc2)CC1`, the IC50 in series [4] was more than 10 µg/mL.
With `CNC(=O)c1cc2c(Oc3ccc(N4CCOCC4)cc3)cncc2s1`, the IC50 in series [1] stood at 79 nM; in series [2], 35 nM.
With `NC(=O)c1cc2c(Oc3ccc(Cl)cc3Br)cncc2s1`, the IC50 in series [1] was 300 nM; in series [2] it was 110 nM.
The molecule `NC(=O)c1cc2c(Oc3ccc(CO)cc3)cncc2s1` came in with a solubility in series [5] of 6.9 µg/mL (≈ 23 µM).
Consider `COCCOCc1ccc(Oc2cncc3sc(C(N)=O)cc23)cc1`, for which the IC50 was found to be 6 nM in series [1] and 5 nM in series [2].
Regarding `CNC(=O)c1cc2c(Oc3ccc(-n4ccnc4)cc3)cncc2s1`, the IC50 in series [4] is more than 10000 nM; in series [1] it was 6 nM; in series [2], 2 nM.
As to `CNC(=O)c1cc2c(Oc3ccc(-n4cncn4)cc3)cncc2s1`, the IC50 in series [1] came to 160 nM; in series [2], 180 nM.
For `CNC(=O)c1cc2c(Oc3ccc(-c4nn[nH]n4)cc3)cncc2s1`, the half-inhibitory concentration (IC50) in series [1] and in series [2] was more than 1000 nM throughout.
In the case of `Cc1ccc(Oc2cncc3sc(C(N)=O)cc23)cc1`, the values for the IC50 in series [4], in series [1] and in series [2] were 91000 nM, 20 nM and 20 nM, respectively.
On to `CNC(=O)c1cc2c(Oc3ccc(C(=N)NO)cc3)cncc2s1`, for which the IC50 in series [4] is more than 10000 nM; in series [1] it was 59 nM; in series [2] it was 13 nM.

The record behind these values is ChEMBL document CHEMBL1134459 (J Med Chem, 2001).
